Results reported in ChEMBL document CHEMBL1125014, “Synthesis and structure-activity relationships of new 9-N-alkyl derivatives of 9(S)-erythromycylamine” (1990).
≈ marks a conversion by molar mass, not a printed value.

Key:
Streptococcus pneumoniae [1] = test: MIC value measured against streptococcus pneumoniae Park1; type: functional
Mus musculus [2] = test: ED50 value was measured by po administration against streptococcus pyogenes infection in mice (in vivo, in experiment 3); type: functional
Mus musculus [3] = test: ED50 value was measured by sc administration against streptococcus pyogenes infection in mice (in vivo, in experiment 1); type: functional
Method in brief: (§1)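 Infected mice were dosed orally or subcutaneously at 1 and 5 h postinfection, 0.25 mL of antibiotic solution in 10% aqueous ethanol per dose. Tartaric acid was added where needed for solubility. Several dose concentrations were tested to give the ED50.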

Mus musculus [4] = test: ED50 value was measured by po administration against streptococcus pneumoniae infection in mice (in vivo, in experiment 2); type: functional; method in brief: as §1
Mus musculus [5] = test: Plasma concentration in mice was determined by subcutaneous administration, 20 mg/kg at 2 hr; type: functional, organism-based; set-up: dose 20 mg/kg
Method in brief: (§2)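 Mice given 20 mg/kg orally or subcutaneously; peripheral plasma sampled at 5, 20 and 40 min and at 1, 2 and 4 h after dosing. Microbiological assay used Micrococcus luteus seeded in Antibiotic Medium 1, with zone sizes converted by the compound's own standard curve. Each value is the average of five mice per time point.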

Rattus norvegicus [6] = species: Rattus norvegicus; test: Fluid concentration in serum tissue was determined in rats at 6 h; type: functional
Method in brief: (§3)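 Rats dosed by gavage at 20 mg/kg; lung, liver, kidney, urine and serum sampled at 0.5, 1, 2, 4 and 6 h after dosing. Antibiotic measured by microbiological assay with Micrococcus luteus seeded in Antibiotic Medium 1. Zone sizes were read against the standard curve for the same compound. Each value is the average of three rats per time point.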

Rattus norvegicus [7] = species: Rattus norvegicus; test: Fluid concentration in liver tissue was determined in rats at 6 h; type: functional; method in brief: as §3
Mus musculus [8] = test: Plasma concentration in mice was determined by oral administration, 20 mg/kg at 40 min; type: functional, organism-based; set-up: dose 20 mg/kg; method in brief: as §2
Streptococcus pyogenes [9] = test: Effective dose against mice infected with streptococcus pyogenes after peroral administration (in vivo); type: functional; settings: in Mus musculus, po
Rattus norvegicus [10] = species: Rattus norvegicus
Mus musculus [11] = test: ED50 value was measured by po administration against streptococcus pyogenes infection in mice (in vivo, in experiment 1); type: functional; method in brief: as §1
Rattus norvegicus [12] = species: Rattus norvegicus; remark: listed apart in the source
Rattus norvegicus [13] = species: Rattus norvegicus; test: Fluid concentration in serum tissue was determined in rats at 0.5 h; type: functional; method in brief: as §3
Mus musculus [14] = test: ED50 value was measured by sc administration against streptococcus pneumoniae infection in mice (in vivo, in experiment 3); type: functional
Rattus norvegicus [15] = species: Rattus norvegicus; test: Fluid concentration in lung tissue was determined in rats at 2 h; type: functional; method in brief: as §3
Mus musculus [16] = test: Plasma concentration in mice was determined by subcutaneous administration, 20 mg/kg at 5 min; type: functional, organism-based; set-up: dose 20 mg/kg; method in brief: as §2
Rattus norvegicus [17] = species: Rattus norvegicus; test: Fluid concentration in liver tissue was determined in rats at 1 h; type: functional; method in brief: as §3
Rattus norvegicus [18] = species: Rattus norvegicus; test: Fluid concentration in lung tissue was determined in rats at 4 h; type: functional; method in brief: as §3
Haemophilus influenzae = test: MIC value was measured against haemophilus influenzae CL; type: functional
Rattus norvegicus [19] = species: Rattus norvegicus; test: Fluid concentration in lung tissue was determined in rats at 6 h; type: functional; method in brief: as §3
Rattus norvegicus [20] = species: Rattus norvegicus; remark: listed apart in the source
Rattus norvegicus [21] = species: Rattus norvegicus; test: Fluid concentration in liver tissue was determined in rats at 0.5 h; type: functional
Method in brief: (§4)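 Rats were gavaged at 20 mg/kg and tissues sampled 0.5–6 h after dosing. Drug was assayed microbiologically with Micrococcus luteus seeded in Antibiotic Media 1. Zone sizes were read against each compound's own standard curve. Values are the mean of three rats per time point, in μg/g.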

Mus musculus [22] = test: ED50 value was measured by po administration against staphylococcus aureus infection in mice (in vivo, in experiment 1); type: functional; method in brief: as §1
Streptococcus pneumoniae [23] = test: Effective dose against mice infected with streptococcus pneumoniae after peroral administration (in vivo); type: functional; settings: in Mus musculus, po
Rattus norvegicus [24] = species: Rattus norvegicus; test: Fluid concentration in lung tissue was determined in rats at 0.5 h; type: functional; method in brief: as §3
Rattus norvegicus [25] = test: Plasma concentration in rats was determined by oral administration, 20 mg/kg at 40 min; type: functional, organism-based; set-up: dose 20 mg/kg
Method in brief: (§5)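 Peripheral plasma antibiotic levels in rats given 20 mg/kg orally or subcutaneously. Plasma was sampled at timed points after dosing. Levels were measured by microbiological agar assay with Micrococcus luteus seeded in Antibiotic Media 1, reading zone sizes, and were calculated from a standard curve for the appropriate compound. Each value is the average of three rats per time point, in μg/mL.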

Rattus norvegicus [26] = species: Rattus norvegicus; test: Fluid concentration in urine tissue was determined in rats at 1 h; type: functional; method in brief: as §3
Rattus norvegicus [27] = test: Plasma concentration in rats was determined by subcutaneous administration, 20 mg/kg at 2 h; type: functional, organism-based; set-up: dose 20 mg/kg; method in brief: as §5
Streptococcus pyogenes [28] = test: MIC value measured against streptococcus pyogenes C203; type: functional
Staphylococcus aureus [29] = test: MIC value measured against staphylococcus aureus X1; type: functional
Mus musculus [30] = test: Plasma concentration in mice was determined by subcutaneous administration, 20 mg/kg at 20 min; type: functional, organism-based; set-up: dose 20 mg/kg; method in brief: as §2
Staphylococcus aureus [31] = test: Effective dose against mice infected with Staphylococcus aureus after peroral administration (in vivo); type: functional; settings: in Mus musculus, po
Mus musculus [32] = test: ED50 value was measured by sc administration against staphylococcus aureus infection in mice (in vivo, in experiment 3); type: functional
Mus musculus [33] = test: ED50 value was measured by po administration against streptococcus pneumoniae infection in mice (in vivo, in experiment 1); type: functional; method in brief: as §1
Rattus norvegicus [34] = species: Rattus norvegicus; test: Fluid concentration in lung tissue was determined in rats at 1 h; type: functional; method in brief: as §3
Mus musculus [35] = test: ED50 value was measured by po administration against streptococcus pneumoniae infection in mice (in vivo, in experiment 3); type: functional
Mus musculus [36] = test: ED50 value was measured by sc administration against streptococcus pneumoniae infection in mice (in vivo, in experiment 1); type: functional; method in brief: as §1
Mus musculus [37] = test: ED50 value was measured by po administration against staphylococcus aureus infection in mice (in vivo, in experiment 3); type: functional
Rattus norvegicus [38] = test: Plasma concentration in rats was determined by subcutaneous administration, 20 mg/kg at 8 h; type: functional, organism-based; set-up: dose 20 mg/kg; method in brief: as §5
Mus musculus [39] = test: ED50 value was measured by sc administration against streptococcus pyogenes infection in mice (in vivo, in experiment 2); type: functional; method in brief: as §1
Mus musculus [40] = test: Plasma concentration in mice was determined by subcutaneous administration, 20 mg/kg at 4 hr; type: functional, organism-based; set-up: dose 20 mg/kg; method in brief: as §2
[41] = system: Staphylococcus epidermidis; test: microbe, parasite or virus in culture; type: functional
Mus musculus [42] = test: ED50 value was measured by sc administration against staphylococcus aureus infection in mice (in vivo, in experiment 1); type: functional; method in brief: as §1
Mus musculus [43] = test: Plasma concentration in mice was determined by subcutaneous administration, 20 mg/kg at 40 min; type: functional, organism-based; set-up: dose 20 mg/kg; method in brief: as §2
Rattus norvegicus [44] = species: Rattus norvegicus; test: Fluid concentration in kidney tissue was determined in rats at 2 h; type: functional; method in brief: as §4
Mus musculus [45] = test: Plasma concentration in mice was determined by subcutaneous administration, 20 mg/kg at 1 hr; type: functional, organism-based; set-up: dose 20 mg/kg; method in brief: as §2

CCCN[C@@H]1[C@H](C)[C@@H](O)[C@](C)(O)[C@@H](CC)OC(=O)[C@H](C)[C@@H](OC2CC(C)(OC)C(O)C(C)O2)[C@H](C)[C@@H](OC2OC(C)CC(N(C)C)C2O)[C@](C)(O)C[C@H]1C (stereo partly specified) was tested, and the MIC (Streptococcus pneumoniae [1]) was 0.015 mg/L (≈ 0.0193 µM), the ED50 (Mus musculus [2]) was 6 mg/kg and the ED50 (Mus musculus [3]) was 1.7 mg/kg. For the same compound, the ED50 (Mus musculus [4]) was 13 mg/kg, the Plasma concentration (Mus musculus [5]) was 0.11 µg/mL and the Activity (Rattus norvegicus [6]) was 0.05 µg/mL. The Activity (Rattus norvegicus [7]) was 1.19 µg/mL, the Plasma concentration (Mus musculus [8]) was 0.036 µg/mL and the ED50 (Streptococcus pyogenes [9]) was 3 mg/kg. For the same compound, the Plasma concentration (Rattus norvegicus [10]) was 0.28 µg/mL, the ED50 (Mus musculus [11]) was 9 mg/kg and the Plasma concentration (Rattus norvegicus [12]) was 0.08 µg/mL. The Activity (Rattus norvegicus [13]) was 0.15 µg/mL, the ED50 (Mus musculus [14]) was 1.8 mg/kg and the Activity (Rattus norvegicus [15]) was 4.9 µg/mL. It also gave a Plasma concentration (Mus musculus [16]) of 1.58 µg/mL, an Activity (Rattus norvegicus [17]) of 0.17 µg/mL and an Activity (Rattus norvegicus [18]) of 5.46 µg/mL. For the same compound, the MIC (Haemophilus influenzae) was 0.5 mg/L (≈ 0.643 µM), the Activity (Rattus norvegicus [19]) was 5.08 µg/mL and the Plasma concentration (Rattus norvegicus [20]) was 0.04 µg/mL. For the same compound, the Activity (Rattus norvegicus [21]) was 0.08 µg/mL, the ED50 (Mus musculus [22]) was 19 mg/kg and the ED50 (Streptococcus pneumoniae [23]) was 7 mg/kg. For the same compound, the Activity (Rattus norvegicus [24]) was 0.31 µg/mL, the Plasma concentration (Rattus norvegicus [25]) was 0.01 µg/mL and the Activity (Rattus norvegicus [26]) was 3.78 µg/mL. It also gave a Plasma concentration (Rattus norvegicus [27]) of 0.18 µg/mL, an MIC (Streptococcus pyogenes [28]) of 0.03 mg/L (≈ 0.0386 µM) and an MIC (Staphylococcus aureus [29]) of 0.25 mg/L (≈ 0.322 µM). It also gave a Plasma concentration (Mus musculus [30]) of 0.75 µg/mL, an ED50 (Staphylococcus aureus [31]) of 12 mg/kg and an ED50 (Mus musculus [32]) of 6.1 mg/kg. The ED50 (Mus musculus [33]) was 14 mg/kg, the Activity (Rattus norvegicus [34]) was 2.25 µg/mL and the ED50 (Mus musculus [35]) was 6 mg/kg. It also gave an ED50 (Mus musculus [36]) of 1.6 mg/kg, an ED50 (Mus musculus [37]) of 13 mg/kg and a Plasma concentration (Rattus norvegicus [38]) of 0.24 µg/mL. For the same compound, the ED50 (Mus musculus [39]) was 1.4 mg/kg, the Plasma concentration (Mus musculus [40]) was 0.06 µg/mL and the MIC [41] was 0.12 mg/L (≈ 0.154 µM). For the same compound, the ED50 (Mus musculus [42]) was 4.7 mg/kg, the Plasma concentration (Mus musculus [43]) was 0.47 µg/mL and the Activity (Rattus norvegicus [44]) was 3.25 µg/mL. The Plasma concentration (Mus musculus [45]) was 0.39 µg/mL.
